# Source: PubChem
# Hck Nef HTS: blocks Nef-activated human Hck kinase; Recombinant Hck-YEEI plus Nef, Z-Lyte FRET kinase assay; 220,000 tested, 0.68% active; inhibition, % at 20 µM; P08631;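 active = Hck-Nef kinase inhibition above about 50%, limit read from the data; inactive = inhibition below that limit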;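 note: 0% = DMSO with Hck plus Nef and 100% = Hck alone without Nef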
# p47phox inh: blocks human p47phox regulatory protein of NADPH oxidases. P14598. p47phox/p22phox peptide binding, fluorescence polarization, 2 h. inhibition, % at 24.7 µM. 220,000 tested, 0.53% active;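 note: 0% = p47phox with labelled peptide and 100% = labelled peptide alone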
# Diaph act CS: diaphorase activation or chemical reduction counter-screen; AID 1229; 190,000 tested, 0.005% active; Diaphorase/resazurin coupled assay, resorufin fluorescence, 16 min; stronger effect = higher value; 1 = vehicle wells, 0 = NADH-free wells; activation factor at 20 µM;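 active = diaphorase activity raised at least twofold by the compound at 20 µM; inactive = activation factor below 2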
#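 Assay system: bacterial diaphorase enzyme (C. kluyveri) / Input: enzyme 0.07 U/mL final / Medium: 50 mM HEPES pH 7.4 with 4.542 mM MgCl2, 0.005% Tween 20 / Doses: single compound dose of 20 µM, 1% DMSO final / Incubation: 16 min enzyme reaction, ambient temperature / Signal: fluorescence, excitation 544 nm and emission 590 nm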
# 14-3-3 Bad PPI: disrupts binding of bovine 14-3-3 zeta to phospho-Bad peptide; P63103; TR-FRET 14-3-3zeta/Dy647-pBad peptide displacement, 1 h; inhibition, % at 21.7 µM; 220,000 tested, 0.71% active;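 active = inhibition above about 70%, limit read from the data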;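 note: 0% = full 14-3-3 plus peptide FRET controls and 100% = background without 14-3-3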
# eIF4E-4G inh: inhibitors of eIF4E and eIF4G interaction in translation initiation. TR-FRET eIF4E-eIF4GI(517-606) binding, 2 h. inhibition, % at 21.7 µM. 220,000 tested, 0.37% active. AID 782;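 note: 0% = full FRET control wells and 100% = background wells lacking eIF4GI fragment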
# Hck Nef conf: Hck-Nef kinase inhibition, confirmation; shares compounds with Hck Nef HTS; calls only at 10 µM; 1,300 tested, 28% active; Recombinant Hck-YEEI:Nef, Z-Lyte FRET kinase assay;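 active = average inhibition of at least 50%, with Z-scores no higher than 3 in both the phospho-tyrosine peptide and fluorescence counterscreens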
# * = called active by the depositor; i = inactive; nt = not tested or not shown; + = active, no number. Compounds with a hit are over-represented: about 2% of the library has one in this group of screens.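 Rule for the calls, unless noted: active = inhibition above about 30% (limit read from the data); inactive = the rest.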
SMILES,Hck Nef HTS,p47phox inh,Diaph act CS,14-3-3 Bad PPI,eIF4E-4G inh,Hck Nef conf
N#CCC(=O)N/N=C/c1coc2ccccc2c1=O,81.0*,-10.0,nt,-1.1,1.4,+
O=c1cc(-c2ccccc2)c2cc(Cl)c(O)c(CN3CCOCC3)c2o1,-24.2,-8.5,nt,-2.6,-0.2,nt
Cc1ccc(NC(=O)Cn2cccc2)cc1Cl,0.9,-0.7,1.2,+,-1.1,nt
O=S1(=O)C=CC(c2ccccc2)C1 (configuration not stated),16.8,-10.8,nt,5.6,2.1,nt
O=C(Nc1cccc(-c2nc3ccccc3[nH]2)c1)c1cccc(NC(=O)c2ccco2)c1,73.6*,-5.1,1.3,15.6,-109.3,+
CCN(CC)c1ccc(-c2nnc(SCC(=O)Nc3ccccc3C#N)n2-c2ccccc2)cc1,66.0*,-18.5,0.8,10.7,-0.4,+
COC(=O)c1c(C)[nH]c(-c2csc(N)n2)c1C,12.1,-8.1,0.7,3.5,-2.2,nt
Cc1ccc2nc3nc(NCC4CCCO4)c(C(=O)NC4CCCC4)cc3c(=O)n2c1 (configuration not stated),163.8*,-1.4,1.1,1.4,0.0,nt
O=C(CN1CCC(NC(=O)c2ccc(F)cc2)CC1)NCc1ccccc1F,0.8,49.8*,1,3.1,3.6,nt
Cn1cnnc1Sc1ccc(C(=O)NCCC(c2ccccc2)c2ccccc2)cc1[N+](=O)[O-],-25.6,-11.9,0.8,5.9,2.4,nt
COC(=O)c1cc(Br)c(=O)n(CCc2ccc(F)cc2)c1,1.7,-2.6,0.9,5.7,-6.3,nt
COc1ccc(CN(C(=O)CSc2nnc(-c3ccc(F)cc3)o2)c2ccc(F)cc2)cc1,76.8*,-11.4,0.7,2.8,0.7,i
COc1cc2c(C)nc3c(c(C)nn3-c3ccccc3)c2cc1OC,19.8,-6.1,1.2,-1.3,-0.2,nt
CCCSC1=N/C(=C\c2ccc([N+](=O)[O-])o2)C(=O)S1,50.5*,-14.5,0.6,46.0,15.1,i
COCCOc1cc2ncnc(N3CCC(C(=O)O)CC3)c2cc1OCCOC,0.2,-6.6,nt,-0.8,-2.6,nt
CSC(=S)N/N=C(\C)c1ccc(Br)cc1,23.3,1.5,0.7,-22.4,-0.2,nt
COc1cc(C(=S)N2CCOCC2)cc(OC)c1O,6.6,-14.6,nt,-3.4,6.6,nt
O=C1/C(=C/c2ccco2)SC(=S)N1c1cccnc1,90.4*,-2.2,nt,85.0*,55.2*,i
COC(=O)CCC(=O)OC1(C)C(=O)C2=COC(c3ccc(OC)cc3)=CC2=C(Br)C1=O (configuration not stated),93.5*,-10.5,nt,13.4,18.5,+
C=CCN=c1scc(-c2ccco2)n1/N=C/c1ccc(O)c(O)c1O,56.0*,-10.8,nt,17.0,6.3,i
COc1ccc(C(=O)OCc2csc(C)n2)c(O)c1,20.1,12.6,0.9,3.9,1.0,nt
Cc1ccc(-c2nnc(SCC(=O)Nc3sc(C)c(C)c3C#N)n2C)cc1,50.2*,11.9,0.9,45.7,3.2,i
O=C(N/N=C/c1ccc([N+](=O)[O-])cc1)c1cc(-c2ccc3c(c2)OCO3)n[nH]1,63.6*,14.7,nt,76.2*,-4.9,i
O=C(CN1C(=O)NC2(CCCC2)C1=O)OCc1cc(=O)n2cc(Br)ccc2n1,25.3,-8.0,nt,1.6,14.0,nt
O=C(N/N=C/c1coc2ccccc2c1=O)c1ccccc1,87.3*,1.4,1,-10.3,4.8,i
SMILES,Hck Nef HTS,p47phox inh,Diaph act CS,14-3-3 Bad PPI,eIF4E-4G inh,Hck Nef conf
COc1ccc(NC(=O)CN2CCN(Cc3ccc4c(c3)OCO4)CC2)cc1OC,2.6,4.8,0.9,61.5,-2.3,nt
CCc1nn(CC(=O)Nc2ccc(Br)c(C)c2)c(=N)s1,3.0,-7.4,1.3,-6.0,-0.7,nt
Cn1cc(/C=C(\C#N)C(=O)Nc2cccc([N+](=O)[O-])c2)c2ccccc21,61.6*,36.9*,1.1,69.1,11.4,i
C=CCON1C(=O)C(=O)N(OCC=C)[C@H]2CCCC[C@H]21,18.0,-2.8,nt,5.3,-2.5,nt
O=C1c2ccccc2C(O)N1Cc1cccs1 (configuration not stated),-5.8,-4.8,1,-3.1,1.4,nt
CCC(C)c1ccc(NC(=S)NC(C)C2CCCO2)cc1 (configuration not stated),5.5,nt,1,-0.1,-0.1,nt
Cc1ccc(-c2cc(Cc3ccccn3)c(=O)[nH]n2)cc1,20.7,-100.1,nt,-0.6,0.2,nt
Cc1ccccc1NC(=S)N(Cc1ccccc1)Cc1cccnc1,-0.3,-2.8,0.9,0.1,-1.0,nt
CNC(=S)NNc1nc(C)cc(C)n1,19.9,-0.7,1,-6.2,-2.9,nt
CCC(C)(C)NC(=O)C(c1ccncc1)N(C(=O)c1sc(C)nc1C)c1ccc(C)cc1 (configuration not stated),17.8,-2.9,1.1,-1.9,0.9,nt
O=[N+]([O-])c1ccc(-c2ccc(/C=N/Nc3nc(N4CCCC4)nc(N4CCCC4)n3)o2)cc1,1.1,-4.2,0.9,-0.1,-0.5,nt
COC(=O)c1cc(Br)c(=O)n(-c2ccc(F)cc2)c1,-1.1,31.3*,0.9,-0.1,-4.9,nt
C/C(N)=C(/C#N)C(=O)CSc1nc2ccccc2c(=O)n1Cc1ccc(F)cc1,19.8,-8.3,nt,45.3,21.5,nt
Cn1c2ccccc2c(=O)c2c(=O)n(Cc3ccco3)c(-c3ccc(C(C)(C)C)cc3)nc21,55.1*,6.9,nt,41.3,2.4,i
C=CCN1C(=O)CSc2ccc(C(=O)NCc3cccs3)cc21,20.1,-5.0,0.9,-4.1,-0.9,nt
Cn1c(COc2ccc(Br)cc2)nnc1SC1CCc2ccccc2C1=O (configuration not stated),51.0*,-2.9,0.8,4.2,-2.1,i
O=C(Cn1cc2c(n1)CCCC2)NCc1ccccn1,-0.9,48.5*,0.9,2.3,-7.9,nt
CC1C(=O)OC(c2ccc(Br)cc2)C(C)(C)C1=O (configuration not stated),-11.4,-0.4,nt,6.9,2.8,nt
NC1=NC(=O)/C(=C/c2ccccc2OS(=O)(=O)c2ccc3ccccc3c2)S1,5.4,-12.4,1,19.2,-1.9,nt
CN(C)c1oc(-c2ccccc2)nc1C#N,4.7,7.5,0.9,31.8,12.8,nt
Cc1ccccc1-c1cc(C(=O)Nc2sc(C)c(C)c2C(N)=O)c2ccccc2n1,4.7,-35.0,0.8,-10.7,1.8,nt
O=C(c1cnn(C(=O)c2cccc(S(=O)(=O)N3CCOCC3)c2)c1)c1ccccc1O,128.8*,-10.5,0.9,4.0,-3.1,+
CCc1ccc2c(c1)C(=O)C(=O)N2CC(=O)Nc1ccc(NC(=O)c2ccccn2)cc1,77.0*,17.6,0.9,34.0,6.4,+
CCOc1ccc(N=C2NC(=O)SC2CC(=O)OC)cc1 (configuration not stated),-0.8,-6.5,nt,-16.7,0.5,nt
Cc1ccc(NC(=O)CN2C(=O)N/C(=C/c3cc(C)n(-c4ccc(C(=O)O)cc4)c3C)C2=O)cc1,55.8*,-35.9,1,19.1,27.3,i
